Assay outcomes from PubChem BioAssay.
Sampled rows, rich in hits. Any-hit rate of the full collection: about 5.1%.
NF-kB expr up: raises NF-kB expression in human neuronal cells; NF-kB reporter expression; active compounds read high; fold change at 12.5 µM; AID 1239; 190,000 tested, 1.6% active; in the data active = fold change above about 3.3
STAT1 blocker: STAT1 signaling inhibition; NIH 3T3 STAT1-luciferase reporter, IFN-gamma, luminescence; AID 920; inhibition, % at 5.5 µM; 200,000 tested, 0.35% active;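 active = inhibition above a set limit, the mean inhibition across all tested compounds plus 3 SD, cut at about 34% in these data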
STAT3 activator: activators of IL-6 induced STAT3 signaling; U3A cells, IL-6 STAT3-luciferase reporter, luminescence; 100% = signal with IL-6 EC80 alone; activation (% of control), % at 5.6 µM; 190,000 tested, 0.91% active;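 active = activation above the screen-wide mean of compound activation plus 3 SD, cut at about 130% in these data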
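Test system: STAT3-luciferase reporter U3A cells; Detection: reporter luminescence signal; Times: 1 h compound pre-exposure, 6 h IL-6 stimulation, 37 °C; Benchmarks: IL-6-only high control; Also added: IL-6 stimulus at 33 ng/mL final.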
APP 5'UTR act: activates APP 5'UTR luciferase reporter | SH-SY5Y APP 5'UTR luciferase reporter, luminescence; zero percent = DMSO vehicle wells | activation, % at 2 µM | 190,000 tested, 1% active;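 active = activation above a set limit, based on mean plus 3 SD of controls, cut at about 140% in these data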
STAT1 activator: STAT1 signaling activation; activation (% of control), % at 5.5 µM; NIH 3T3 STAT1-luciferase reporter, IFN-gamma, luminescence; 100% = IFN-gamma alone, no compound; 200,000 tested, 2.6% active;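 active = activation above the screen-wide mean activation plus 3 SD, cut at about 130% in these data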
STAT3 blocker: STAT3 signaling inhibition. 190,000 tested, 0.89% active. inhibition, % at 5.5 µM. U3A cells, IL-6 STAT3-luciferase reporter, luminescence; host cell line lacks STAT1;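 active = inhibition above the mean inhibition across all screened compounds plus 3 SD, cut at about 44% in these data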
Numbers stand for hits; – = inactive.

SMILES	NF-kB expr up	STAT1 blocker	STAT3 activator	APP 5'UTR act	STAT1 activator	STAT3 blocker
CC(=O)OCCOc1nc(N(C)C)nc(N(C)C)n1	–	–	–	–	–	–
COc1cc(/C=N/NC(=O)c2nonc2C)ccc1O	–	–	–	–	–	–
O=C(Nc1ccc(-c2noc(COc3ccccc3Cl)n2)cc1)c1ccco1	–	–	–	–	131.7	–
CC(=O)N=C(N)Sc1nc2ccccc2[nH]1	–	–	–	–	134	–
CSc1nc(C)cc(Oc2ccccc2)n1	–	–	–	–	–	–
Cc1cc(C)c[n+](C(C)C(=O)c2ccc(-c3ccccc3)cc2)c1 (stereo unspecified)	–	–	–	–	–	–
CCCCCCCCNc1ncnc2ccccc12	–	–	–	–	–	89
O=S(=O)(c1ccc(N2CCCCCC2)nc1)N1CCCC1	–	–	–	–	–	–
S=C1NC(c2cccs2)=CC(c2ccc(Br)cc2)N1 (stereo unspecified)	3.99	–	–	–	–	–
CN1CCN(C(=S)C(=O)Nc2ccc(Br)cc2)CC1	–	–	–	–	–	–
O=C(NC(=S)N1CCN(c2ccccn2)CC1)c1ccco1	–	–	–	–	–	–
Cc1ccc(SCC(=O)Nc2ccc(-c3nc4ccccc4[nH]3)cc2)cc1	–	–	–	–	132	–
CN(C)S(=O)(=O)c1cccc(NC(=O)COC(=O)c2ccc3c(c2)OCO3)c1	–	–	–	–	–	–
C/C(=N\O)c1ccc(N2C(=O)C3CC=C(Cl)CC3C2=O)cc1 (stereo unspecified)	–	–	–	144	139	–
COc1ccc(NC(=O)Nc2ccon2)c(OC)c1	–	–	–	–	–	–
COc1ccc(C(=O)O/N=C(/c2ccccc2)c2ccncc2)cc1	–	–	–	–	–	–
CSc1nsc(SCC(=O)Nc2nc3ccccc3s2)n1	–	–	–	–	–	–
CSCc1ccc(C(=O)Nc2ccc(C(N)=O)cc2)cc1	–	–	–	–	147	–
CC(C)N(C(=O)Cn1cc(SCC(=O)NCC2CCCO2)c2ccccc21)C(C)C (stereo unspecified)	–	–	–	–	–	–
Cc1nc(NC(=O)c2ccccc2[N+](=O)[O-])sc1C(=O)N(C)C	–	–	–	–	–	–
CCCCCCCOc1ccc(OC(=O)c2ccncc2)cc1	8.6	–	–	–	–	–
CC(C)CN(C(=O)CN1CCc2ccccc21)c1c(N)n(CC(C)C)c(=O)[nH]c1=O	–	–	133.0	–	–	–
COc1ccc(CC(=O)Nc2ccc(-c3noc(COc4ccccc4C)n3)cc2)cc1	–	–	–	–	–	–
Cc1ccc(Nc2nc3ccccc3o2)cc1F	–	–	–	136.2	132.7	–
CC(C)(C)C(=O)Nc1cc(S(=O)(=O)N2CCCCC2)ccc1N1CCCCC1	–	–	–	–	–	–
SMILES	NF-kB expr up	STAT1 blocker	STAT3 activator	APP 5'UTR act	STAT1 activator	STAT3 blocker
O=C1CCSc2ccc(Cl)cc2N1Cc1ccc(Cl)cc1	–	–	–	–	–	–
Cc1ccc2nc(N3C(=O)C(O)=C(C(=O)c4ccco4)C3c3cccs3)sc2c1 (stereo unspecified)	–	–	–	170.5	–	–
C=CCOc1ccccc1CNc1ccc2c(c1)OCCO2	–	43	–	–	–	70
O=C(NCc1ccccc1)c1noc2c1CCCCC2	–	–	–	–	130	–
CCc1cc(C(=O)NNC(=S)Nc2cccc(C)c2)cs1	–	–	–	161.9	–	–
Cc1cc(N2CCCC(C(=O)Nc3cccc4ccccc34)C2)n2ncnc2n1 (stereo unspecified)	–	–	–	–	–	–
O=C(NC(=O)c1ccccc1)NC1(C(F)(F)F)OCCO1	4.2	–	–	–	135	–
O=C(c1ccc(Cl)cc1)c1coc2ccc(O)cc12	8.8	–	–	–	–	–
Cc1cccc(/C=N\NC(=O)c2ccccc2-n2cccc2)c1	–	–	–	–	–	–
C=CCn1c(C)cc(C(=O)Cn2c(C(C)O)nc3ccccc32)c1C (stereo unspecified)	–	–	–	–	–	–
COc1ccc2nc3cccc(OC)c3nc2c1	–	–	–	–	129	–
O=C(c1ccc2c(c1)OCO2)N1CCN(c2ccc(Cl)cc2)CC1	–	–	–	–	–	–
